From ChEMBL document CHEMBL1122296, “Plasmin-activated prodrugs for cancer chemotherapy. 2. Synthesis and biological activity of peptidyl derivatives of doxorubicin” (1983) come the findings set out here.

What is called T/C is the ratio of treated to control.

Format in all cases: functional
Experiment [1] deals with Mus musculus. Kind of experiment: Median survival of treated/ control animals (%T/C) was determined by in vivo antitumor activity against the B16 melanoma cell line at a dose of 5 mg/kg administered intraperitoneally on day 5. The note with it: route intraperitoneal. The essentials:
(§1)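 Murine B16 melanoma implanted intraperitoneally in mice. Drug given intraperitoneally on days 5, 9 and 13 after implantation, with dose expressed as doxorubicin equivalents. Read-out is %T/C, the median survival of treated animals over that of untreated controls.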

The test system of experiment [2] is Mus musculus. In words: Median survival of treated/ control animals (%T/C) was determined by in vivo antitumor activity against the B16 melanoma cell line at a dose of 30 mg/kg administered intraperitoneally on day 5. The note with it: route intraperitoneal. The essentials: as §1
Experiment [3] relates to Mus musculus. Kind of experiment: Median survival of treated/ control animals (%T/C) was determined by in vivo antitumor activity against the B16 melanoma cell line at a dose of 60 mg/kg administered intraperitoneally on day 5. Particulars: route intraperitoneal. The essentials: as §1
In experiment [4] the test system is Mus musculus. Kind of experiment: Median survival of treated/ control animals (%T/C) was determined by in vivo antitumor activity against the B16 melanoma cell line at a dose of 15 mg/kg administered intraperitoneally on day 5. Particulars: route intraperitoneal. The essentials:
as §1

Experiment [5] deals with Mus musculus. In words: Median survival of treated/ control animals (%T/C) was determined by in vivo antitumor activity against the B16 melanoma cell line at a dose of 45 mg/kg administered intraperitoneally on day 5. The note with it: route intraperitoneal. The essentials: as §1
Experiment [6] deals with Mus musculus. In words: Median survival of treated/ control animals (%T/C) was determined by in vivo antitumor activity against the B16 melanoma cell line at a dose of 75 mg/kg administered intraperitoneally on day 5. Particulars: route intraperitoneal. The essentials: as §1
Experiment [7] is filed under the species Gallus gallus. Kind of experiment: Inhibitory activity against the [3H]-thymidine incorporation into DNA of normal chicken embryo fibroblasts at 5 hr of treatment. The note with it: read-out: ED50 (the source's name).
Experiment [8] can be described thus: Selectivity index between the ED50 value for normal cells to that of transformed chicken embryo fibroblast cells at 5 hr of treatment.
The nature of experiment [9]: Degree of improvement in the selective cytotoxicity of the prodrug (drug 10) to that of the parent drug (drug 1) at 5 hr of treatment; Value is measured as 5.8 times.
Experiment [10] is filed under the species Gallus gallus. In words: Inhibitory activity against the [3H]thymidine incorporation into DNA of Rous Sarcoma virus transformed chicken embryo fibroblasts at 5 hr of treatment. Particulars: read-out: ED50 (the source's name). Background: Uptake of a labelled nucleoside into DNA is a usual measure of proliferation.
Experiment [11] can be described thus: Degree of improvement in the selective cytotoxicity of the prodrug (drug 10) to that of the parent drug (drug 1) at 24 hr of treatment; Value is measured as 6.8 times.
Experiment [12] is filed under the species Gallus gallus. In words: Inhibitory activity against the [3H]thymidine incorporation into DNA of normal chicken embryo fibroblasts at 24 hr of treatment. The note with it: read-out: ED50 (the source's name).
The species entered for experiment [13] is Gallus gallus. Kind of experiment: Inhibitory activity against the [3H]thymidine incorporation into DNA of Rous Sarcoma virus transformed chicken embryo fibroblasts at 24 hr of treatment. Particulars: read-out: ED50 (the source's name).
The nature of experiment [14]: Selectivity index between the ED50 value for normal cells to that of transformed chicken embryo fibroblast cells at 24 hr of treatment.
Experiment [15] concerns Mus musculus. In words: Median survival of treated/ control animals (%T/C) was determined by in vivo antitumor activity against the B16 melanoma cell line at a dose of 12 mg/kg administered intraperitoneally on day 5. The note with it: route intraperitoneal. The essentials: as §1
In experiment [16] the test system is Mus musculus. Kind of experiment: Median survival of treated/ control animals (%T/C) was determined by in vivo antitumor activity against the B16 melanoma cell line at a dose of 9 mg/kg administered intraperitoneally on day 5. The note with it: route intraperitoneal. The essentials: as §1
The test system of experiment [17] is Mus musculus. In words: Median survival of treated/ control animals (%T/C) was determined by in vivo antitumor activity against the B16 melanoma cell line at a dose of 1 mg/kg administered intraperitoneally on day 5. The note with it: route intraperitoneal. Put shortly:
as §1

The test system of experiment [18] is Mus musculus. Kind of experiment: Median survival of treated/ control animals (%T/C) was determined by in vivo antitumor activity against the B16 melanoma cell line at a dose of 3 mg/kg administered intraperitoneally on day 5. Particulars: route intraperitoneal. The essentials:
as §1

For experiment [19], the system named is Mus musculus. In words: Median survival of treated/ control animals (%T/C) was determined by in vivo antitumor activity against the B16 melanoma cell line at a dose of 6 mg/kg administered intraperitoneally on day 5. The note with it: route intraperitoneal. Put shortly: as §1

Take `COc1cccc2c1C(=O)c1c(O)c3c(c(O)c1C2=O)C[C@@](O)(C(=O)CO)C[C@@H]3OC1CC(NC(=O)[C@H](CCCCN)NC(=O)[C@H](CC(C)C)NC(=O)[C@@H](NC(=O)OC(C)(C)C)C(C)C)C(O)C(C)O1.Cl` (stereo partly specified): the T/C turned out to be 105% in experiment [1], 110% in [2], 100% in experiment [3] and 100% in experiment [4].
As for `COc1cccc2c1C(=O)c1c(O)c3c(c(O)c1C2=O)C[C@@](O)(C(=O)CO)C[C@@H]3OC1CC(NC(=O)[C@H](CCCCN)NC(=O)[C@H](CC(C)C)NC(=O)[C@H](N)C(C)C)C(O)C(C)O1` (stereo partly specified), the T/C in [5] is recorded as 105%; in experiment [6], 121%; in experiment [1], 105%; in experiment [2] it was 97%; in experiment [3], 113%; in [4] it was 103%. The EC50 in [7] is 54000 nM; in experiment [10], 26000 nM; in [12], 3000 nM; in [13], 800 nM. Also, the Selectivity index was found to be 2.1 in experiment [8] and 3.8 in experiment [14]. The figures for the Improvement in [9] and in experiment [11] were 5.8 and 6.8, respectively.
As for `COc1cccc2c1C(=O)c1c(O)c3c(c(O)c1C2=O)C[C@@](O)(C(=O)CO)C[C@@H]3O[C@H]1C[C@H](N)[C@H](O)[C@H](C)O1` [DOXORUBICIN], the T/C in [15] stood at 68%; in experiment [16], 90%; in experiment [17], 111%; in experiment [18], 137%; in [19], 158%. For the same compound, the EC50 in experiment [7] turned out to be 900 nM; in experiment [10], 2500 nM; in experiment [12], 100 nM; in experiment [13], 180 nM. The Selectivity index in [8] came out at 0.36; in experiment [14], 0.56. The Improvement in experiment [9] is listed as 5.8; in [11], 6.8.
